Results taken from the RNAGym collection of RNA variant scans (doi:10.1126/science.aae0568).
Fewer inactive variants are shown than the library holds.

B1: tRNA (parent)
chain: GUUCCGUUGGCGUAAUGGUAACGCGUCUCCCUCCUAAGGAGAAGACUGCGGGUUCGAGUCCCGUACGGAACG

Variants of: B1
Experiment: yeast fitness relative to wild type (ratio to wild type); higher = fitter; tRNA-Arg(CCU), competitive growth, 37 C, YPD
Outline: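 Amplicons of the tRNA-Arg(CCU) gene were sequenced, 100-nucleotide paired-end, from the start population and from each end population of a pooled yeast competition. The competition, in six parallel replicates, lasted 24 hours in YPD at 37°C. Fitness relative to wild type was calculated from changes in genotype frequencies. Genotypes had to have ≥ 100 starting reads, and estimates < 0.5 were set to 0.5.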

Going from C31A U54C to C31A U59A A70C, the yeast fitness falls from 0.562 to no more than 0.5.

C31A U64G A69C and C31G A36C C49G cannot be ordered by yeast fitness: no more than 0.5 for the first, no more than 0.5 for the second.

C31G A36C C61U and C31G A36C G41A C49U cannot be ordered by yeast fitness: no more than 0.5 for the first, no more than 0.5 for the second.

Going from C31G A36C U47C to C31G A36U, the yeast fitness rises from no more than 0.5 to 0.615.

Going from C31G A36U A65U to C31G A36U G39A, the yeast fitness falls from 0.517 to no more than 0.5.

Going from C31G A37C C60U to C31G A37C G52C C61A C66U, the yeast fitness rises from no more than 0.5 to 0.527.

C31G A37C G52C C61G C66U and C31G A37U G39C A42C cannot be ordered by yeast fitness: no more than 0.5 for the first, no more than 0.5 for the second.

Going from C31G A40G C46A to C31G A40G G52C, the yeast fitness falls from 0.618 to no more than 0.5.

Compared with C31G A42C C55U G68A, C31G A42U C62U is higher in yeast fitness: 0.542 for the first, 0.742 for the second.

First: C31G A43G C49U C61A
Second: C31G A43G C49U G68A
The yeast fitness of the first is lower: no more than 0.5 for the first, 0.558 for the second.

C31G A43U C46G C66U A70U and C31G A45C A65U cannot be ordered by yeast fitness: no more than 0.5 for the first, no more than 0.5 for the second.

First: C31G A45G
Second: C31G A45G G56U
The yeast fitness of the first is higher: 0.809 for the first, 0.561 for the second.

C31G A45U C49G A70U and C31G A45U G58U C62U cannot be ordered by yeast fitness: no more than 0.5 for the first, no more than 0.5 for the second.

First: C31G A45U U47A G67A
Second: C31G A57C C62G
The yeast fitness of the first is lower: no more than 0.5 for the first, 0.703 for the second.

C31G A57U A69C and C31G A57U G58C cannot be ordered by yeast fitness: no more than 0.5 for the first, no more than 0.5 for the second.

First: C31G C33U A37C
Second: C31G C33U A40C
The yeast fitness of the first is lower: no more than 0.5 for the first, 0.6 for the second.

C31G C33U U35A and C31G C34G A40U cannot be ordered by yeast fitness: no more than 0.5 for the first, no more than 0.5 for the second.

C31G C34G A42C C66G and C31G C34G A45U G63C cannot be ordered by yeast fitness: no more than 0.5 for the first, no more than 0.5 for the second.

First: C31G C34U A40C G41A
Second: C31G C46G G50A
The yeast fitness of the first is lower: no more than 0.5 for the first, 0.552 for the second.

Compared with C31G C46G G58C, C31G C49G C62U G67C G68A is lower in yeast fitness: 0.928 for the first, 0.539 for the second.

Going from C31G C55G A65G to C31G C61G, the yeast fitness rises from no more than 0.5 to 0.623.

Going from C31G C62G to C31G C66U, the yeast fitness rises from 0.827 to 0.867.

Compared with C31G G38A G52A C61A G63A, C31G G38C A43U is higher in yeast fitness: no more than 0.5 for the first, 0.538 for the second.

Compared with C31G G41A U53C, C31G G44C G52C C60G is lower in yeast fitness: 0.52 for the first, no more than 0.5 for the second.

First: C31G G51C C61U
Second: C31G G58A C61A
The yeast fitness of the first is lower: no more than 0.5 for the first, 0.708 for the second.

C31G G63C A65C and C31G U32A A40C cannot be ordered by yeast fitness: no more than 0.5 for the first, no more than 0.5 for the second.

C31G U32C A37U and C31G U35A G56A G63A cannot be ordered by yeast fitness: no more than 0.5 for the first, no more than 0.5 for the second.

Going from C31G U35C C46U to C31G U47G C49G, the yeast fitness rises from 0.582 to 0.647.

Compared with C31G U53C, C31G U54G is lower in yeast fitness: 0.662 for the first, 0.6 for the second.

First: C31G U64C G67A
Second: C31U A37C
The yeast fitness of the first is lower: no more than 0.5 for the first, 0.761 for the second.

Going from C31U A37C C55U A65U A70G to C31U A37G A45C, the yeast fitness rises from no more than 0.5 to 0.618.

C31U A40C G56C and C31U A40G G48C A57U U59A A69C cannot be ordered by yeast fitness: no more than 0.5 for the first, no more than 0.5 for the second.

Compared with C31U A40U U54C, C31U A40U U59C is higher in yeast fitness: 0.541 for the first, 0.648 for the second.

First: C31U A42G
Second: C31U A42G C55U
The yeast fitness of the first is higher: 0.73 for the first, 0.511 for the second.

Compared with C31U A43C A69C, C31U A43C U54C is lower in yeast fitness: 0.902 for the first, 0.596 for the second.

Compared with C31U A45C C61G A65C, C31U A57G C66U is higher in yeast fitness: no more than 0.5 for the first, 0.583 for the second.

Compared with C31U A65G, C31U A69C A70U is lower in yeast fitness: 1.11 for the first, 0.747 for the second.

Going from C31U A69U A70C to C31U A70C, the yeast fitness rises from 0.778 to 1.05.

Going from C31U C33U A42C C49U A65C to C31U C34A, the yeast fitness rises from no more than 0.5 to 0.863.

C31U C34U G38A G44C and C31U C46A A57C A65U cannot be ordered by yeast fitness: no more than 0.5 for the first, no more than 0.5 for the second.

First: C31U C46A A57U C60U
Second: C31U C46G G50A C61U
The yeast fitness of the first is lower: no more than 0.5 for the first, 0.649 for the second.

Compared with C31U C46U G51A, C31U C55G C62U is lower in yeast fitness: 0.968 for the first, no more than 0.5 for the second.

Going from C31U C55U A70U to C31U C60A G67A, the yeast fitness falls from 0.567 to no more than 0.5.

C31U C60U G67A A69U and C31U C61A C62U A65U cannot be ordered by yeast fitness: no more than 0.5 for the first, no more than 0.5 for the second.

Going from C31U C61G C66G to C31U C61U A70U, the yeast fitness rises from no more than 0.5 to 0.696.

Going from C31U C62U G63A to C31U G39C, the yeast fitness rises from 0.617 to 0.901.

First: C31U G41C A43C C60G
Second: C31U G41U
The yeast fitness of the first is lower: no more than 0.5 for the first, 1.03 for the second.

Going from C31U G41U G56A to C31U G41U G63A, the yeast fitness rises from 0.686 to 0.721.

Going from C31U G44A to C31U G44C U64C, the yeast fitness falls from 1.02 to 0.559.

First: C31U G48A A69C
Second: C31U G48A C55U G63C
The yeast fitness of the first is higher: 0.772 for the first, 0.595 for the second.

Going from C31U G48C U59A G67C A69C to C31U G51A, the yeast fitness rises from no more than 0.5 to 0.892.

First: C31U G51A G56C G67C
Second: C31U G52A
The yeast fitness of the first is lower: 0.526 for the first, 0.871 for the second.

Compared with C31U G52A G68C, C31U G63C G67C A69U is higher in yeast fitness: no more than 0.5 for the first, 0.511 for the second.

First: C31U G68A A69G
Second: C31U U32C
The yeast fitness of the first is lower: 0.702 for the first, 0.812 for the second.

C31U U32C U54G C55U C61U and C31U U32G C33G G58C cannot be ordered by yeast fitness: no more than 0.5 for the first, no more than 0.5 for the second.

First: C31U U35C A40G A65U
Second: C31U U47A
The yeast fitness of the first is lower: no more than 0.5 for the first, 0.817 for the second.

Going from C31U U47G A65U to C31U U53A G68A, the yeast fitness rises from no more than 0.5 to 0.515.

Compared with C31U U53C C62U, C31U U53G is higher in yeast fitness: no more than 0.5 for the first, 0.644 for the second.

First: C31U U54A C62G G68C
Second: C31U U59A
The yeast fitness of the first is lower: no more than 0.5 for the first, 0.771 for the second.

U32A A36U A70G and U32A A36U C62U cannot be ordered by yeast fitness: no more than 0.5 for the first, no more than 0.5 for the second.

Compared with U32A A36U G44C A45G, U32A A37G G48A U59C is higher in yeast fitness: 0.516 for the first, 0.541 for the second.

First: U32A A42C
Second: U32A A42C C61G C66G
The yeast fitness of the first is higher: 0.817 for the first, 0.554 for the second.

Compared with U32A A57U, U32A A65C is higher in yeast fitness: 0.558 for the first, 0.887 for the second.

Going from U32A A70C to U32A C33G C60A, the yeast fitness falls from 0.741 to no more than 0.5.

Compared with U32A C33U, U32A C49G C55U A69C is lower in yeast fitness: 0.597 for the first, 0.546 for the second.

Going from U32A C49U G68A to U32A C55A C61U, the yeast fitness rises from no more than 0.5 to 0.536.

Going from U32A C61A A65U to U32A C61G C66G, the yeast fitness rises from no more than 0.5 to 0.576.

Compared with U32A C66A, U32A G39A U54A is lower in yeast fitness: 0.614 for the first, no more than 0.5 for the second.

First: U32A G58C A69U
Second: U32A G58C C66A
The yeast fitness of the first is higher: 0.56 for the first, no more than 0.5 for the second.

Compared with U32A G63A, U32A G63C is lower in yeast fitness: 0.748 for the first, 0.626 for the second.

First: U32A G67A
Second: U32A G68C
The yeast fitness of the first is higher: 0.766 for the first, 0.721 for the second.

First: U32A U54C
Second: U32A U64A G67A
The yeast fitness of the first is higher: 0.629 for the first, no more than 0.5 for the second.

First: U32A U64G
Second: U32C A36C
The yeast fitness of the first is lower: 0.751 for the first, 0.756 for the second.

First: U32C A37C G38A G63A
Second: U32C A37C G39C
The yeast fitness of the first is higher: 0.533 for the first, no more than 0.5 for the second.

Compared with U32C A37U C49G A70U, U32C A40G G41A is lower in yeast fitness: 0.664 for the first, no more than 0.5 for the second.

First: U32C A40U C55G A70C
Second: U32C A42C C46U
The yeast fitness of the first is lower: no more than 0.5 for the first, 0.63 for the second.

First: U32C A42U G48C
Second: U32C A43G C66U
The yeast fitness of the first is lower: 0.567 for the first, 0.758 for the second.

Going from U32C A45U C66A to U32C A65U G67A, the yeast fitness rises from no more than 0.5 to 0.646.

Compared with U32C A69C, U32C C33A G51C G68A is lower in yeast fitness: 0.943 for the first, no more than 0.5 for the second.

Compared with U32C C33G G67C, U32C C33U is higher in yeast fitness: no more than 0.5 for the first, 0.659 for the second.

First: U32C C34G A65U A70G
Second: U32C C34U U53A G68C
The yeast fitness of the first is lower: no more than 0.5 for the first, 0.537 for the second.

Compared with U32C C46G C62U, U32C C46U is higher in yeast fitness: 0.733 for the first, 0.862 for the second.

First: U32C C46U G50A G56C C62A C66U
Second: U32C C60G A65C
The yeast fitness of the first is lower: no more than 0.5 for the first, 0.501 for the second.

For U32C C61G A69C, the yeast fitness was no more than 0.5.
